Experimental data: ChEMBL document CHEMBL1124070, “Potential anticancer agents: 5-(N-substituted-aminocarbonyl)- and 5-(N-substituted-aminothiocarbonyl)-5,6,7,8-tetrahydrofolic acids” (J Med Chem, 1988)
Active and inactive are the calls of the source. No cut-off for these calls is given here.

Columns and labels:
HEp-2 [1] = test: Dose of compound required to inhibit colony formation of H.Ep-2 cells; assay type: functional, cell-based; settings: Homo sapiens
In short: (§1)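 Colony-forming viability assay in H.Ep.-2 cells. The ED50 is the concentration that inhibits colony formation by 50%.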

P388 = test: Compound was tested for cytotoxicity against P388 cells; IA=Inactive; assay type: functional, cell-based; settings: Mus musculus
[2] = Compound was tested for activity against 10 isolated folate-utilizing enzymes; IA=Inactive
L1210 = test: Compound was tested for activity against L1210 cells in mice; IA=Inactive; assay type: functional, cell-based; settings: Mus musculus
HEp-2 [3] = test: Effective dose required to inhibit colony formation of H.Ep-2 cells; assay type: functional; settings: Homo sapiens, read-out: ED50 (the source's name); in short: as §1

Structure (SMILES)	IC50 (HEp-2 [1]) [µM]	Activity [2]	EC50 (HEp-2 [3]) [µM]	Cytotoxicity (P388)	Cytotoxicity (L1210)
Nc1nc(O)c2c(n1)NCC(CNc1ccc(C(=O)NC(CCC(=O)O)C(=O)O)cc1)N2C(=O)NCCCl (stereo not given)		inactive			inactive
Nc1nc(O)c2c(n1)NCC(CNc1ccc(C(=O)NC(CCC(=O)O)C(=O)O)cc1)N2/C(S)=N/c1ccccc1 (stereo not given)		inactive			inactive
NC(=O)N1c2c(O)nc(N)nc2NCC1CNc1ccc(C(=O)NC(CCC(=O)O)C(=O)O)cc1 (stereo not given)		inactive			inactive
CC/N=C(\S)N1c2c(O)nc(N)nc2NCC1CNc1ccc(C(=O)NC(CCC(=O)O)C(=O)O)cc1 (stereo not given)		inactive			inactive
CCOC(=O)CCCCCNC(=O)N1c2c(O)nc(N)nc2NCC1CNc1ccc(C(=O)NC(CCC(=O)O)C(=O)O)cc1 (stereo not given)			13	inactive	

The next lines start with results.

IC50 (HEp-2 [1]) [µM]	Activity [2]	EC50 (HEp-2 [3]) [µM]	Structure (SMILES)	Cytotoxicity (P388)	Cytotoxicity (L1210)
> 25			CCOC(=O)CCCCCCCC/N=C(\S)N1c2c(O)nc(N)nc2NCC1CNc1ccc(C(=O)NC(CCC(=O)O)C(=O)O)cc1 (stereo not given)	inactive	
> 25			CCOC(=O)CCCCCC/N=C(\S)N1c2c(O)nc(N)nc2NCC1CNc1ccc(C(=O)NC(CCC(=O)O)C(=O)O)cc1 (stereo not given)		
		35	CCOC(=O)CCCCCCCCNC(=O)N1c2c(O)nc(N)nc2NCC1CNc1ccc(C(=O)NC(CCC(=O)O)C(=O)O)cc1 (stereo not given)	inactive	
> 25			CCOC(=O)CCCCC/N=C(\S)N1c2c(O)nc(N)nc2NCC1CNc1ccc(C(=O)NC(CCC(=O)O)C(=O)O)cc1 (stereo not given)		
		24	CCOC(=O)CCCCCCCNC(=O)N1c2c(O)nc(N)nc2NCC1CNc1ccc(C(=O)NC(CCC(=O)O)C(=O)O)cc1 (stereo not given)		
> 25			CCOC(=O)CCCCCCC/N=C(\S)N1c2c(O)nc(N)nc2NCC1CNc1ccc(C(=O)NC(CCC(=O)O)C(=O)O)cc1 (stereo not given)		
		4	CCOC(=O)CCCCCCNC(=O)N1c2c(O)nc(N)nc2NCC1CNc1ccc(C(=O)NC(CCC(=O)O)C(=O)O)cc1 (stereo not given)	inactive	
